From ChEMBL document CHEMBL1148474, “Small molecule mitochondrial F1F0 ATPase hydrolase inhibitors as cardioprotective agents. Identification of 4-(N-arylimidazole)-substituted benzopyran derivatives as selective hydrolase inhibitors” (J Med Chem, 2004)

Columns and labels:
[1] = Inhibitory concentration towards rat mitochondrial F1F0-ATP synthase using a hexokinase / glucose-6-phosphate dehydrogenase coupled assay
Method in brief: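 ATP synthesis was run in 10 mM HEPES pH 8. Diluted enzyme was mixed with glucose, MgCl2, KPO4, potassium succinate and AMP (to block adenylate kinase) and incubated 30 min with gentle shaking. Inhibitor was then added from 50% DMSO (final DMSO 5%) for 15 min. Coupling enzymes started the reaction, and the rise in A340 was monitored.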

[2] = target: Mitochondrial F1F0 ATP synthase (Rattus norvegicus); experiment: Inhibitory concentration towards rat mitochondrial F1F0 ATP hydrolase using a pyruvate kinase / lactate dehydrogenase system
[3] = Inhibitory concentration towards rat mitochondrial F1F0-ATP synthase using a pyruvate kinase / lactate dehydrogenase system

CC1(C)Oc2ccc(S(=O)(=O)N3CCCCC3)cc2[C@H](N(Cc2ncc[nH]2)c2ccc(Cl)cc2)[C@H]1O
IC50 [1]: 18 µM

CC1(C)Oc2ccc(C#N)cc2[C@H](/N=C(/NC#N)Nc2ccc(Cl)cc2)[C@H]1O
IC50 [1]: 12 µM | IC50 [2]: > 100 µM

CC1(C)Oc2ccc(C#N)cc2[C@@H](N(Cc2ncc[nH]2)c2ccc(Cl)cc2)[C@@H]1O
IC50 [1]: 3.8 µM | IC50 [2]: 0.24 µM

CC1(C)Oc2ccc(C#N)cc2[C@H](N(Cc2ncco2)c2ccccc2)[C@H]1O
IC50 [2]: > 100 µM

CC1(C)Oc2ccc(C#N)cc2[C@@H](N(Cc2ncc[nH]2)c2ccccc2)[C@@H]1O
IC50 [2]: 4.2 µM

CC1(C)Oc2ccc(C#N)cc2[C@H](N(Cc2ncc[nH]2)c2ccccc2)[C@H]1O
IC50 [2]: 2 µM

CC1(C)Oc2ccc(C#N)cc2[C@@H](/N=C(\NC#N)Nc2ccc(Cl)cc2)[C@@H]1O
IC50 [1]: 30 µM | IC50 [3]: > 100 µM

CC1(C)Oc2ccc(C#N)cc2C(N(Cc2ncc[nH]2)c2ccc(Cl)cc2)C1O (racemic)
IC50 [2]: 470 µM

CC1(C)Oc2ccc(C#N)cc2C(Nc2ccc(Cl)cc2)C1O (racemic)
IC50 [2]: 45 µM

CC1(C)Oc2ccc(C#N)cc2[C@H](N(Cc2ncc[nH]2)c2ccc(Cl)cc2)[C@H]1O [BMS-191095]
IC50 [1]: 4 µM | IC50 [2]: 0.48 µM

COc1ccc(Cl)cc1C(=O)NCCc1ccc(S(=O)(=O)NC(=O)NC2CCCCC2)cc1 [GLYBURIDE]
IC50 [1]: > 100 µM
